# Screening results as filed in PubChem.
# A selection: hits, their analogues and other compounds. The true share with any hit is near 4.1%.
# KCNQ1 pot – potentiates or activates the human KCNQ1 potassium channel | 310,000 compounds, 0.35% hits | P51787 | B-score at 10 µM | AID 2648 | CHO-K1 KCNQ1, thallium flux FluxOR fluorescence; stronger effect = higher value;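 active = fluorescence ratio B-score, a plate-corrected score, at least three library SD, with initial intensity B-score within 5 SD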
# Target sequence (P51787 whole entry, looked up): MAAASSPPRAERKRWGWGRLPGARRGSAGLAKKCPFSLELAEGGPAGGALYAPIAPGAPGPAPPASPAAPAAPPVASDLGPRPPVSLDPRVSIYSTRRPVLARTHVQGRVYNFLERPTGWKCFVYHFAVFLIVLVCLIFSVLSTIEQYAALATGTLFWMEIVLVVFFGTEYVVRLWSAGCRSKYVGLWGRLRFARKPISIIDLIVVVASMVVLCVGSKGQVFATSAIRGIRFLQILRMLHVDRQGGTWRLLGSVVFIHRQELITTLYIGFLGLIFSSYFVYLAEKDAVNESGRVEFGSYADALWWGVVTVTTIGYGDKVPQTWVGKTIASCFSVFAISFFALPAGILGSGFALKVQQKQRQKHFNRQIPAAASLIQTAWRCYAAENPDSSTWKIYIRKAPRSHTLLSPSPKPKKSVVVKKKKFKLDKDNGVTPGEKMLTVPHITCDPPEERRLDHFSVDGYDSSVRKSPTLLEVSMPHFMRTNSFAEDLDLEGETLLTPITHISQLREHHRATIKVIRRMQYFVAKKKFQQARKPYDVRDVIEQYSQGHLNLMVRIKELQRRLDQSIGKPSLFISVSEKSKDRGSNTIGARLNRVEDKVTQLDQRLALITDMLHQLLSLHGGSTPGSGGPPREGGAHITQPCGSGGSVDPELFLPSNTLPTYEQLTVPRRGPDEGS
#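 Test system: CHO-K1 cells stably expressing KCNQ1 / Medium: assay buffer / Also added: depolarizing K+/Tl+ stimulus, K2SO4 and Tl2SO4 each 12.5 mM in 5x stock / Incubation: 90 min dye loading and 20 min compound exposure, both at room temperature / Signal: thallium influx via FluxOR fluorescence, kinetic imaging / Evaluation: B score of baseline-normalized fluorescence ratio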
# Cl transport mod – modulates chloride dependent transport by human KCC2; Q9H2X9; KCC2 cells, thallium flux FluoZin-2 fluorescence; B-score of Tl+ flux slope (higher = more flux/activation; lower = inhibition) at 10 µM; 190,000 compounds, 2.2% hits;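 active = thallium flux slope and its plate-corrected score both differing from the plate sample mean at a set confidence after two filtering rounds, in either direction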;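 note: slope of fluorescence scaled to starting intensity during 10 to 20 s after thallium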
# KCNK9 inh – inhibitors of human KCNK9 two-pore domain potassium channel | HEK293 KCNK9, FluxOR thallium flux fluorescence; stronger effect = lower value | 310,000 compounds, 1.2% hits | AID 488922 | B-score at 10 µM;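 active = ratio B-score over 3 SD below the library mean, with starting fluorescence within 5 SD of its mean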;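 note: negative B-score means less thallium flux so channel inhibition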
# KCNQ1 inh – human KCNQ1 channel inhibition | P51787 | CHO-K1 KCNQ1, FluxOR thallium flux fluorescence; stronger effect = higher value | B-score at 10 µM | 310,000 compounds, 1.3% hits;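 active = compounds whose thallium flux B-score, printed positive for inhibition, exceeds three library SD while starting fluorescence stays within three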;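 note: channel opened by potassium depolarization with thallium stimulus after 20 min compound exposure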
# KCNK3 inh – human KCNK3 channel inhibition, primary screen | O14649 | CHO-KCNK3 thallium flux, FluxOR fluorescence; stronger effect = lower value | B-score at 10 µM | 340,000 compounds, 0.84% hits;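 active = B-score under library mean minus 4 SD, starting fluorescence ratio at most library mean plus 5 SD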;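 note: more negative B-score means stronger inhibition of thallium flux through KCNK3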
# hERG rescue – shields human hERG channel from block by proarrhythmic agents. CHO-hERG, FluxOR thallium flux, dofetilide IC70 present. AID 1511. Q12809. 310,000 compounds, 0.51% hits. activation (rescue from dofetilide block), less the hit threshold, % at 10 µM;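 active = activation above the mean of controls blocked by dofetilide plus 5 SD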;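 note: thallium influx through hERG after potassium depolarization seen as dye fluorescence rise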
# KCNK9 block conf – confirmation of human KCNK9 potassium channel inhibitors; 4,900 compounds, 43% hits; AID 492992; shares compounds with KCNK9 inh; inhibition, % at 10 µM; HEK293 KCNK9 cells, FluxOR thallium flux fluorescence;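 active = thallium signal inhibited by more than 5 SD of the compound-free buffer control wells, on both duplicate plates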;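 note: 0% = assay buffer control wells without compound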
# Kir2-1 spec – tests whether KCNK9 modulators also affect mouse Kir2.1; shares compounds with KCNK9 inh; Kir2.1 cells, FluxOR thallium flux fluorescence; AID 492993; inhibition, % at 10 µM; 4,900 compounds, 4% hits;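 active = thallium signal drop more than 5 SD beyond the mean of the no-compound control wells, seen in both duplicate plates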;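 note: signal is fluorescence rise after thallium addition divided by baseline fluorescence; plate controls were assay buffer only for no effect and full block by chlorpromazine control for full effect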
# HEK293 Tl ctr – second counter-screen for KCNK9 modulators: effect in non-induced cells. shares compounds with KCNK9 inh. non-induced KCNK9-HEK293, FluxOR thallium flux. inhibition, % at 10 µM. 4,900 compounds, 40% hits. AID 492997;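 active = thallium signal drop beyond 5 SD of the untreated control mean, on both duplicate plates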;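 note: plate controls were buffer only IC0 wells for no effect and SID17386958 at its maximal inhibitory level for full effect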
# Starred values were filed as active, the others as inactive; i = inactive; · = no result given.
SMILES,KCNQ1 pot,Cl transport mod,KCNK9 inh,KCNQ1 inh,KCNK3 inh,hERG rescue,KCNK9 block conf,Kir2-1 spec,HEK293 Tl ctr
CCC(SC1=NCCS1)C(=O)Nc1nnc(-c2ccccc2OC)s1 (centres undefined),i,·,-10.2*,i,i,-6.7,30.0%*,i,33.5%*
Cc1nonc1OCC(C)(COc1nonc1C)NC(=O)c1ccc(Cl)cc1,i,-1.1,-9.06*,i,i,-10.2,46.0%*,i,36.5%*
O=C(O)c1ccc(N=Nc2c(O)[nH]c3ccccc23)cc1,i,-1.25,i,i,i,-17.2,·,·,·
O=c1c2ccccc2c(-c2ccccc2)nn1Cc1c(Cl)cccc1Cl,i,·,-10.1*,i,i,-0.9,33.0%*,i,35.5%*
COc1cc(OC)nc(Oc2cccc(C(F)(F)F)c2)n1,i,·,-10.3*,i,i,-7.5,48.0%*,i,38.0%*
O=C(COC(=O)c1ccc(O)cc1)Nc1cc(C(F)(F)F)ccc1Cl,i,-1.28,i,i,i,-16.4,·,·,·
COCCN1Cc2cccc(C(=O)Nc3ccc(-c4nc5ccccc5[nH]4)cc3)c2C1=O,i,0.0701,i,i,i,-6.1,·,·,·
COc1ccccc1OCCOCCOc1ccc(C)cc1Br,i,-0.539,i,i,i,-4.9,i,i,i
O=c1cc(-c2ccccc2)[nH]n1-c1ccccc1,·,·,·,·,i,·,·,·,·
CCCNC(=O)c1ccc(C)c(NC(=O)C2=C(C)OCCS2)c1,i,·,i,i,i,-6.0,·,·,·
Cc1ccc(Cl)cc1N1CCN(C(=O)CN(c2ccccc2)S(=O)(=O)N(C)C)CC1,i,-0.805,-9.03*,i,i,-13.0,27.5%*,i,34.0%*
O=C1CC(N(CCc2ccccc2)C(=S)Nc2ccccc2)C(=O)N1c1ccccc1 (centres undefined),i,0.544,i,i,i,-3.5,·,·,·
COCCCN(C(=O)CSc1nc2ccccc2c(=O)n1C)c1c(N)n(Cc2ccccc2)c(=O)[nH]c1=O,·,·,·,·,i,·,·,·,·
Cc1ccc(N2CCN(S(=O)(=O)N3CCCCC3)CC2)cc1Cl,i,-0.0127,i,i,i,-2.5,·,·,·
COc1cc(OC)c2c(O)c3c(c(-c4c5c(c(O)c6c(OC)cc(OC)cc46)CO[C@@H](C)[C@H]5O)c2c1)[C@H](O)[C@H](C)OC3,i,-1.61,i,i,i,-6.5,i,i,i
COc1ccc(-c2cc(C(=O)N3CCc4ccccc4C3)no2)cc1,i,-1.86,i,i,i,-10.7,·,·,·
Cc1ccc(-c2nc3cc(N)ccc3o2)cc1,i,0.623,i,i,i,-13.8,·,·,·
O=C(Oc1ccc2ccc(=O)oc2c1)c1ccc([N+](=O)[O-])cc1,i,·,-15*,i,i,-11.2,39.5%*,i,i
CC1CC(C)CN(C(=O)CSc2nc(Cc3cccs3)nc3ccccc23)C1 (centres undefined),i,0.501,i,i,i,-17.9,i,i,24.5%*
COc1ccc(S(=O)(=O)N2CCN(Cc3ccccc3)CC2)c(C)c1,i,·,i,i,i,-6.2,·,·,·
Cc1nc2c(=O)[nH]c(=S)[nH]c2[nH]c1=O,·,·,·,·,i,·,·,·,·
Cc1c(C(=O)OCC(=O)c2c(N)n(CC(C)C)c(=O)n(C)c2=O)oc2ccccc12,i,-1.64,i,i,i,-14.3,i,i,i
C=CC[C@@H]1C=C[C@H](O/N=C/[C@@H](NS(=O)(=O)c2ccc(C)cc2)[C@H](C)/C=C/CC(=O)OC)[C@@H](CO)O1,i,-0.325,i,i,·,-4.8,·,·,·
Cc1cccn2cc(CSc3nnc(Nc4ccc(C(C)C)cc4)s3)nc12,i,-2.76,i,i,i,-4.7,i,i,i
Cc1cc(C)cc(C(=O)NC(CC(N)=O)c2ccc(N3CCC(Cc4ccccc4)CC3)c([N+](=O)[O-])c2)c1 (centres undefined),i,·,-12.8*,i,i,-4.6,53.0%*,i,36.0%*
SMILES,KCNQ1 pot,Cl transport mod,KCNK9 inh,KCNQ1 inh,KCNK3 inh,hERG rescue,KCNK9 block conf,Kir2-1 spec,HEK293 Tl ctr
CN(Cc1ccccc1)C(=O)CSc1nc2c(c(C(F)(F)F)n1)CCc1ccccc1-2,i,-1.2,i,i,i,-7.1,i,i,i
CCCCCCCCNC(=O)/C(C#N)=C/c1ccc2c(c1)OCCO2,i,-1.12,i,i,i,0.9,i,i,i
CCOc1ccc(Nc2cc(=O)[nH]c(=O)[nH]2)cc1,i,·,i,i,i,-9.5,·,·,·
Cc1ccc(C)c(S(=O)(=O)N2CCN(C(=O)CCC(=O)NCc3ccc(Cl)cc3Cl)CC2)c1,·,·,·,·,i,·,·,·,·
O=C(O)CSc1nc(SCc2ccccc2Cl)nc2c1CCCC2,i,-0.684,i,i,i,-5.7,·,·,·
O=C(Nc1ccc2c(c1)Cc1ccccc1-2)c1ccccc1F,i,·,i,i,i,-3.4,·,·,·
CCOc1ccccc1Nc1nnc(SCC(=O)NC(=O)c2cccn2C)s1,i,-1.47,i,i,i,-6.8,·,·,·
Cc1[nH]c(C)c(S(=O)(=O)NCc2ccc(Cl)cc2)c1C(=O)N1CCCC1,i,·,i,i,i,-3.1,·,·,·
COc1ccccc1NC(=O)Nc1nn(C)c2cccc(OC)c12,i,-0.769,-10.6*,i,i,-10.7,48.5%*,i,27.0%*
O=C(Nc1nnc(C2CC2)s1)c1cc(-c2ccccc2)nn1-c1ccccc1,i,0.305,-9.42*,i,i,-6.3,29.5%*,i,i
Cc1cc2c(c(CO)c1CCO)C(=O)[C@@H](C)[C@@H]2O,·,·,·,·,i,·,·,·,·
O=C(C[C@H]1C(=O)N(Cc2ccccc2)C[C@@H]1Cc1ccccc1)Nc1ccccc1,i,·,i,i,i,-6.6,i,i,i
O=C(Nc1nnc(-c2ccc3c(c2)CCCC3)o1)c1ccc(Cl)cc1Cl,52*,·,i,i,i,18.9*,i,i,i
O=C(NCc1cccnc1)c1cc(Sc2cccc(Cl)c2)nc2ccccc12,i,0.013,-8.21*,i,i,-9.2,35.5%*,i,i
